Screening results from PubChem BioAssay.
SENP1 inh = blocks the human SENP1 SUMO protease catalytic domain; Q9P0U3; recombinant SENP1 catalytic domain, CyPet-SUMO1-YPet FRET cleavage; inhibition, % at 10 µM; 0.21% of 360,000 active;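 active means inhibition at least 30% at 10 µM, raw YFP signal under a set limit, fluorescence ratio 0.5 to 1.5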;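 further: 0% = enzyme with DMSO and 100% = no enzyme wells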
Target sequence (Q9P0U3 419-644 limits assumed): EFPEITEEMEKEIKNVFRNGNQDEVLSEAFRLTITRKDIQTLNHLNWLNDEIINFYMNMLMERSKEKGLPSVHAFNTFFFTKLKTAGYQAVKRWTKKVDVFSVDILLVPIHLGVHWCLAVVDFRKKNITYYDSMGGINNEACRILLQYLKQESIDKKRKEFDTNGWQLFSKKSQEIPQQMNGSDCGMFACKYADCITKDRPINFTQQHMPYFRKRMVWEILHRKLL
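System: Recombinant human SENP1 catalytic domain, His6-tagged | Incubation: Enzyme reaction for 50 min at room temperature, dark | Medium: Tris pH 8 with BME, BSA, NP40 and catalase | Also added: 25 nM SUMO1 FRET substrate | Compound: 10 µM single point, 0.5% DMSO | Measured by: FRET fluorescence in CFP and YFP emission channels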
EBI2 antag = EBI2 (human) antagonism; inhibition, % at 5 µM; AID 651636; EBI2 beta-arrestin recruitment, luminescence, 7a,25-OHC stimulated; P32249; 0.81% of 360,000 active; in the data active means inhibition above about 38%;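 further: enzyme fragment complementation signal reports receptor beta-arrestin coupling in cells; 0% = agonist plus DMSO wells and 100% = wells without agonist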
Target sequence (P32249 whole entry, looked up, the tested form may be a part): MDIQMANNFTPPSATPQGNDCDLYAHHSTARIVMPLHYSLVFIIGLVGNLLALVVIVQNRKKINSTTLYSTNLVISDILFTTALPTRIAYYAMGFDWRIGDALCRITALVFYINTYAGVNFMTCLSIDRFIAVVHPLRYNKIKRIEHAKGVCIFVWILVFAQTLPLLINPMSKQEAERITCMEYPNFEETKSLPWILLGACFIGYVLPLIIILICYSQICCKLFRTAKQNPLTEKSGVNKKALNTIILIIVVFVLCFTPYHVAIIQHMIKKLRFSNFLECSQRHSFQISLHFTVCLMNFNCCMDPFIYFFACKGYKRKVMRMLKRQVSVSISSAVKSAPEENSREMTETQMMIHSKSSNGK
MPTP block = inhibitors of mitochondrial permeability transition pore. isolated mouse mitochondria, Ca2+ swelling absorbance, 30 min. inhibition, % at 10 µM. 1.4% of 360,000 active. AID 602449;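 active means inhibition of 50% or more, scaled per plate between neutral and stimulator controls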;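 further: 0% = DMSO wells given calcium and 100% = 1 mM EGTA wells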
NR3A LBD binder = modulates the human NR3A ligand-binding domain | NR3A LBD differential scanning fluorimetry, Tm shift; 0% = protein alone, 100% = glycine-bound protein | Tm shift relative to glycine control, % at 25 µM | 2.5% of 340,000 active;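 active means melting temperature shift of at least 10% of the positive control shift, at one fixed dose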
* hit, by the source's call; · = no result given. Compounds with a hit are over-represented: about 4.4% of the library has one in this group of screens.

SMILES | SENP1 inh | EBI2 antag | MPTP block | NR3A LBD binder
O=C(Cc1cccc(NC(=O)C2CCN(S(=O)(=O)c3cccc([N+](=O)[O-])c3)CC2)c1)Nc1cccc(C(=O)N2CCCCC2)c1 | 2 | -9 | 0 | 11*
CCCc1cc(-c2n[nH]c(=S)n2-c2cccc(C)c2)cs1 | -2 | 5 | -2 | 14*
Cc1ccc[n+](-c2[nH]c(=O)sc2/C=N/NC(=O)c2ccccc2[O-])c1 | 1 | 3 | 0 | -6
CCOC(=O)C(NC(=O)CCC(=O)Nc1ccc(S(N)(=O)=O)cc1)C(O)c1ccccc1 (stereo not drawn) | · | · | · | 13*
NS(=O)(=O)c1ccc(CCNC(=O)CNC(=O)c2ccc(Oc3ccccc3)cc2)cc1 | 3 | -6 | -2 | 2
COc1ccc(C(=O)Nc2ccc(S(=O)(=O)NC(C)(C)C)cc2)cc1[N+](=O)[O-] | 0 | 10 | -1 | 28*
COc1ccc(-c2noc(CCCC(=O)Nc3ccc(C(N)=O)cc3)n2)cc1OC | 2 | 7 | 1 | 0
Cc1cccnc1NC(=O)c1csnn1 | 2 | 4 | 0 | 10*
COc1ccc(/C=C2\SC(=O)NC2=S)cc1OC | 32* | -8 | 6 | -15
O=c1[nH]c(/C=C/c2ccccc2Cl)nc2ccccc12 | -3 | -6 | 0 | -1
CC(C)=CCc1c(O)cc(O)c2c(=O)c3c(CC=C(C)C)c(O)ccc3oc12 | · | · | · | 26*
COc1ccc(C(=O)NC2CCCc3c2cnn3-c2cccc(C)c2C)o1 (stereo not drawn) | -1 | -14 | 3 | -2
Cc1cccc(C(=O)N(C(=O)c2cccc(C)c2)N(C)C)c1 | 0 | 5 | 0 | -1
CC1=NN(c2cccc(Cl)c2)C(=O)C1 | 3 | 2 | 39 | 11*
COCCn1c(C)cc(/C=N/NC(=O)c2cc3ccccc3cc2O)c1C | -21 | 1 | 3 | 4
CCCC(=O)N1CCCC1(C)C(=O)NCc1c(F)ccc(C)c1F (stereo not drawn) | -2 | -2 | 0 | ·
Cc1ccsc1/C=C/C1=Cc2c(sc(NC(=O)CSc3n[nH]c(N)n3)c2C#N)C(C)(C)C1 | -26 | 16 | 1 | 10*
CC(C)(C)CC(=O)Nc1cc2c3c(c1)CCN3C(=O)CC2 | 2 | -3 | 1 | 0
C[C@]12CCC[C@H](O1)c1c(cc3c(c1O)C(=O)c1c(O)cc(O)cc1C3=O)O2 | 31* | -6 | 19 | 7
CCOC(=O)C1CCN(C(=O)CN2C(=O)c3ccccc3S2(=O)=O)CC1 | 0 | -6 | -1 | 18*
O=C(/C=C/c1ccc(O)cc1)c1ccc(O)cc1O | -2 | 25 | 1 | 28*
O=C(COc1cc(Cl)c(Cl)cc1Cl)Nc1cccc(O)c1 | 1 | -6 | 3 | 18*
COc1ccc(NC(=O)COC(=O)Cc2c(F)cccc2Cl)cc1 | 2 | -11 | 0 | -4
COc1ccc(C(=O)Nc2ccc(S(=O)(=O)Nc3nccc(C)n3)cc2)cc1 | 2 | -3 | 0 | 1
CC(=O)c1cccc(NS(=O)(=O)c2ccc(N/C=C\C(=O)c3ccc(F)cc3)cc2)c1 | -18 | 3 | 32 | 1
SMILES | SENP1 inh | EBI2 antag | MPTP block | NR3A LBD binder
O=C(NCc1cccs1)C1CCCN1C(=O)Nc1ccccc1Cl (stereo not drawn) | 1 | 1 | 0 | -1
Cc1ccc(NC(=O)Nc2cccc(Cl)c2)c(C(=O)O)c1 | 3 | 2 | 11 | 12*
COc1cccc(C2c3cc4c(cc3OC(N3CCCC3)C2C)OCO4)c1O (stereo not drawn) | 1 | 9 | 2 | 15*
COc1ccc(NC(=O)N(Cc2ccc3c(c2)OCO3)C2CC(=O)N(c3ccc(OC)cc3)C2=O)cc1 (stereo not drawn) | 1 | -5 | -2 | 0
COc1cnn(C(C)(C)C)c(=O)c1Cl | -1 | 4 | -1 | 2
COc1cccc(CN2CCC(Oc3ccc(C(=O)NCc4ccccn4)cc3)CC2)c1O | 0 | 7 | -1 | 2
O=C(c1ccc(S(=O)(=O)Cc2ccccc2F)c([N+](=O)[O-])c1)N1CCCC1 | -1 | -28 | 1 | -6
C#CCn1c(S(=O)(=O)Cc2ccc(F)cc2)nc(-c2ccccc2)c1-c1ccccc1 | 1 | 42 | 0 | 2
O=C(Nc1cccc(C(=O)Nc2ccccc2C(=O)O)c1)c1cccc(Cl)c1 | -3 | 3 | 11 | 14*
CC(C)(C)C(=O)CN1CCN(S(=O)(=O)c2ccc(F)cc2)CC1 | 1 | 2 | -2 | 12*
O=C(NCc1ccncc1)[C@@H]1CCCN1C(=O)[C@@H]1CCCN1C(=O)c1c(F)cccc1F | 2 | -5 | -1 | ·
CCOCCn1ccc2c(OCC(=O)Nc3cc(OC)ccc3OC)cccc2c1=O | 4 | -3 | -1 | 11*
Cc1ccc(NC(=O)/C(=C\c2cccc([N+](=O)[O-])c2)NC(=O)c2cccs2)cc1 | 2 | -4 | 1 | 1
CCN(CC(=O)NCc1ccc(F)cc1)S(=O)(=O)c1ccc(C)cc1 | 2 | -5 | 1 | 2
COc1ccc(N2CCN(C(=O)CNC(=O)Cc3ccc(Cl)cc3)CC2)cc1 | 1 | 0 | -2 | 13*
CC(C)CNC(=O)c1ccccc1NC(=O)CSCc1ccccc1 | 1 | 2 | -3 | 14*
Cc1cc(SCC(=O)c2ccc(O)c(O)c2)nc2ccccc12 | -1 | -1 | 6 | 12*
CCOc1ccc(S(=O)(=O)Nc2nc3ccccc3nc2N2CCN(C)CC2)cc1 | -8 | -2 | -1 | -2
Cc1csc2nc(CNS(=O)(=O)c3cccnc3)cn12 | 2 | -2 | -2 | 0
CC(C)CC(=O)Nc1ccc(C(=O)NNC(=S)NC(=O)C2CCCCC2)cc1 | 2 | 1 | 2 | -10
Cc1ccsc1C(=O)OCC(=O)NCc1ccccc1 | 1 | -8 | -1 | 2
COC(=O)c1ccc(NC(=O)CN2CCOCC2)cc1 | 1 | 6 | -1 | 13*
CCc1c(C)sc(NC(=O)Cn2nc(C)c([N+](=O)[O-])c2C)c1C(N)=O | -7 | 2 | 0 | 0
COCCNC(=O)/C(C#N)=C/c1ccc(-c2ccc(OC)cc2[N+](=O)[O-])o1 | 9 | 8 | -1 | 0
CNc1c(NS(=O)(=O)c2ccc(OC)c(Cl)c2)c(=O)oc2ccccc12 | 2 | -4 | -2 | 16*
SMILES | SENP1 inh | EBI2 antag | MPTP block | NR3A LBD binder
O=C(CCl)Nc1cccn2ncnc12 | 1 | -5 | -5 | 0
COc1ccc(CCNC(=S)NCCc2ccc(OC)c(OC)c2)cc1OC | 2 | -1 | 0 | 27*
COc1ccc(CN2C(=O)[C@H]3Cc4c([nH]c5ccccc45)C(C)(C)N3C2=O)cc1 | -20 | -1 | 1 | -3
O=C(NCC(c1ccco1)N1CCN(c2ccc(F)cc2)CC1)C1CCCCC1 (stereo not drawn) | 4 | 8 | -1 | 0
COc1ccc(NC(=O)c2cc(-c3cc(C)ccc3O)n[nH]2)cc1Cl | 1 | 25 | 24 | 326*
COc1cccc(NC(=O)CC(=O)c2ccc([N+](=O)[O-])cc2)c1 | 2 | 10 | 2 | 17*
